Bioassay records: PubChem, Broad Institute
The entries come from a sample that favours hits as a whole.
T cruzi growth-1 – blocks T. cruzi growth in NIH3T3 culture; actives 5.9% (n = 77,000); inhibition, % at 8.34 µM; T. cruzi beta-gal in NIH3T3, GalScreen luminescence, 90 h;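 active means mean inhibition above about 93%, with at least 55% of replicates each passing it, limit read from the data, passing the limit was not always enough; inconclusive means only one of those two conditions holds; inactive means neither condition holds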
KDM4C inh – blocks human GASC-1 (KDM4C) demethylase activity. GST-KDM4C 2-372, H3K9me3 peptide, LANCE TR-FRET. inhibition, % at 12.5 µM. actives 0.15% (n = 96,000). AID 720574;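 active means mean replicate inhibition above about 25%, with at least 55% of replicates also reaching it, limit read from the data, passing the limit was not always enough; inconclusive means only one of those two conditions met; inactive means neither condition met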
Target sequence (Q9H3R0 2-372 limits assumed): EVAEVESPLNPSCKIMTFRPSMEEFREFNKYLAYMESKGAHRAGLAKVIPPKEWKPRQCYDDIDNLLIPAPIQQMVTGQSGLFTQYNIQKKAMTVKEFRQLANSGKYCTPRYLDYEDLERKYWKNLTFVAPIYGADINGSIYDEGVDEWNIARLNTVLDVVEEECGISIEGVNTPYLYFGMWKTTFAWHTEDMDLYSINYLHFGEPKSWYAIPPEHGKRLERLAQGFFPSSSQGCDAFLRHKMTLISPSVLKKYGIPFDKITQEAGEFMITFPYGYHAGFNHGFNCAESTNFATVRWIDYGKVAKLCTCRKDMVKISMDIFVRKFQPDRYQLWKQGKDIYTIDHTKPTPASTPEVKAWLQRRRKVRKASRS
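reagent = H3K9me3 peptide substrate, Fe(II), 2-oxoglutarate | system = GST-tagged GASC-1 (JMJD2C) catalytic fragment, aa 2-372 | amount = enzyme final amount 10 nM | read-out = Fall in 671/618 emission ratio as inhibition | medium = HEPES buffer, pH 7.5, plus ascorbate | schedule = 30 min reaction, 60 min detection, RT | measured by = LANCE TR-FRET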
IDH1 mut inh – blocks human IDH1 R132H reductase activity; O75874; diaphorase/resazurin fluorescence, 60 min; inhibition, % at 10 µM; actives 0.18% (n = 70,000); AID 624101; in the data active means inhibition above about 34%; inconclusive means no clear call, values can overlap the other calls; inactive means below about 11%;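 further: 0% = DMSO and 100% = no enzyme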
T cruzi growth-2 – blocks T. cruzi growth in NIH3T3 host cells; shares compounds with T cruzi growth-1; T. cruzi beta-gal in NIH3T3, GalScreen luminescence, 90 h; inhibition, % at 8.35 µM; actives 72% (n = 5,600); AID 651739;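 active means mean replicate inhibition above about 95% and at least 55% of replicates individually reaching it, limit read from the data; inconclusive means only one of the two criteria is met; inactive means neither criterion is met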
T cruzi growth-3 – Trypanosoma cruzi proliferation inhibition; shares compounds with T cruzi growth-1; T. cruzi beta-gal in NIH3T3, GalScreen luminescence, 90 h; inhibition, % at 2.09 µM; actives 21% (n = 5,600);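 active means mean inhibition above about 95%, with at least 55% of replicates also reaching it, limit read from the data; inconclusive means meets just one of the two conditions; inactive means meets neither condition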;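 further: plate controls were neutral control median for no effect and positive control median for full effect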
NIH3T3 tox – cytotoxicity in mouse NIH/3T3 fibroblasts; NIH/3T3 viability, CellTiter-Glo ATP luminescence, 90 h; actives 14% (n = 5,600); shares compounds with T cruzi growth-1; cytotoxicity (signal decrease), % at 8.35 µM;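 active means mean signal decrease across replicates above about 35% based on untreated-well scatter, with enough replicates individually passing, limit read from the data; inconclusive means no rule stated though some were filed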;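 further: 0% = median of neutral control wells and 100% = median of positive control wells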
3T3 cytotox 2 – kills mouse NIH/3T3 fibroblasts. shares compounds with T cruzi growth-1. actives 56% (n = 5,600). NIH/3T3 viability, CellTiter-Glo ATP luminescence, 90 h. inhibition, % at 24.9 µM. AID 651744;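 active means mean loss of cell viability signal at or above a set limit, and enough replicates individually reaching it; inconclusive means meets only the mean limit or only the replicate share; inactive means meets neither condition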;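 further: 0% = median of neutral control wells and 100% = median of positive control wells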
The depositor's hits bear a star; ? = inconclusive; nt = not tested or not shown.

SMILES	T cruzi growth-1	KDM4C inh	IDH1 mut inh	T cruzi growth-2	T cruzi growth-3	NIH3T3 tox	3T3 cytotox 2
CNC[C@H]1Oc2cc(-c3ccccc3F)ccc2S(=O)(=O)N([C@H](C)CO)C[C@H]1C	nt	0	-1	nt	nt	nt	nt
COc1ccc(S(=O)(=O)N(C)C[C@H]2OCCCC[C@H](C)Oc3ccc(NC(=O)C4CCCCC4)cc3C(=O)N([C@@H](C)CO)C[C@@H]2C)cc1	106*	-1	nt	105*	79	0	-26
CCn1c(SCC(=O)c2ccccc2)nnc1-c1ccco1	nt	nt	0	nt	nt	nt	nt
N#C[C@H]1[C@@H](c2ccc(-c3ccncc3)cc2)[C@@H](CO)N1C(=O)Cc1ccccc1	?	-2	nt	104*	8	29	44*
CCCNC(=O)N1[C@H](C(=O)N2CCCCC2)[C@@H](CO)[C@@H]2Cn3c(ccc(-c4ccc(F)cc4)c3=O)[C@@H]21	98*	2	nt	17	-19	-14	6
COCC(=O)N1CCCCN2[C@@H](CO)[C@@H](c3ccc(-c4ccc(F)cc4)cc3)[C@@H]2C1	79	-1	nt	nt	nt	nt	nt
CC(C)C#Cc1ccc([C@H]2[C@@H](CO)N3CCCCN(C(=O)c4ccc(F)cc4)C[C@@H]23)cc1	84	-2	nt	nt	nt	nt	nt
COc1ccc(NC(=O)N2CCCCN3[C@@H](CO)[C@H](c4ccc(C#CCC(C)C)cc4)[C@@H]3C2)cc1	114*	-5	nt	98*	106*	118*	103*
COc1ccc(C#Cc2cnc3c(c2)C(=O)N([C@H](C)CO)C[C@H](C)[C@H](CN(C)Cc2cccc(C(F)(F)F)c2)O3)cc1OC	127*	0	2	107*	95	26	-19
O=C(C[C@H]1CC[C@H]2[C@@H](COC[C@H](O)CN2Cc2cc(F)ccc2F)O1)N1CCc2ccccc2C1	98*	2	nt	79	0	-8	16
Cc1ccc(S(=O)(=O)N(C)C[C@H]2Oc3ccc(NC(=O)Cn4cnnn4)cc3CC(=O)N([C@H](C)CO)C[C@@H]2C)cc1	0	5	0	nt	nt	nt	nt
O=S(=O)(c1ccccc1F)N1CC[C@@H]2[C@H](CO)Nc3ccc(-c4ccccc4F)cc3[C@@H]21	45	1	nt	nt	nt	nt	nt
CCc1cnc(N2[C@H](CO)[C@@H](c3ccc(C4=CCCC4)cc3)[C@@H]2C#N)s1	83	-3	nt	nt	nt	nt	nt
COc1cccc(NC(=O)N2[C@@H](CO)[C@@H](c3ccccc3)[C@@H]2CNCC(C)C)c1	70	-2	nt	nt	nt	nt	nt
C[C@H]1CN([C@@H](C)CO)C(=O)Cc2cc(NC(=O)C3CCCCC3)ccc2O[C@@H]1CN(C)C(=O)Nc1ccc(F)cc1	26	0	-3	nt	nt	nt	nt
Cc1ccc(S(=O)(=O)N(C)C[C@H]2Oc3cc(C4=CCCC4)ccc3S(=O)(=O)N([C@@H](C)CO)C[C@H]2C)cc1	nt	-1	-1	nt	nt	nt	nt
C[C@@H]1CCCCO[C@H](CN(C)C(=O)Nc2ccc(F)cc2)[C@H](C)CN([C@@H](C)CO)C(=O)c2cc(NC(=O)C3CCCCC3)ccc2O1	?	0	1	97*	48	-2	18
CC(C)CC#Cc1ccc2c(c1)O[C@H](CN(C)C(=O)c1cccnc1)[C@@H](C)CN([C@@H](C)CO)S2(=O)=O	76	3	0	nt	nt	nt	nt
Cc1ccc(S(=O)(=O)Nc2ccc3c(c2)C(=O)N([C@H](C)CO)C[C@@H](C)[C@H](CN(C)S(=O)(=O)c2ccc(F)cc2)OCCCC[C@H](C)O3)cc1	nt	4	0	nt	nt	nt	nt
C/C=C/c1ccc([C@@H]2[C@@H](CO)N[C@@H]2CN(C)S(=O)(=O)c2ccccc2)cc1	14	-3	nt	nt	nt	nt	nt
CC(C)CC#Cc1cnc2c(c1)C(=O)N([C@@H](C)CO)C[C@H](C)[C@@H](CN(C)Cc1ccc(F)cc1)O2	79	7	0	nt	nt	nt	nt
CCC(=O)N[C@H]1CC[C@H](CC(=O)NCCN2CCCCC2)O[C@H]1CO	-47	nt	0	nt	nt	nt	nt
COc1ccc(NC(=O)Nc2ccc3c(c2)C(=O)N([C@H](C)CO)C[C@H](C)[C@@H](CN(C)C(=O)Nc2ccc(C(F)(F)F)cc2)OCCCC[C@@H](C)O3)cc1	112	0	nt	nt	nt	nt	nt
N#Cc1cccc(-c2ccc([C@H]3[C@H]4CN(C(=O)Nc5ccc(F)cc5)CCCCN4[C@H]3CO)cc2)c1	100*	0	nt	101*	31	5	15
CN(C)C(=O)c1ccc(-c2ccc3c(c2)[C@H]2[C@H](CCN2C(=O)C2CC2)[C@@H](CO)N3C)cc1	102*	-2	nt	101*	99*	14	25
SMILES	T cruzi growth-1	KDM4C inh	IDH1 mut inh	T cruzi growth-2	T cruzi growth-3	NIH3T3 tox	3T3 cytotox 2
C[C@@H]1CCCCO[C@H](CN(C)S(C)(=O)=O)[C@@H](C)CN([C@H](C)CO)C(=O)c2cc(NS(=O)(=O)c3cn(C)cn3)ccc2O1	77	1	0	nt	nt	nt	nt
O=C(CCCCC(=O)N/N=C\c1ccc2ccccc2n1)NO	nt	nt	0	nt	nt	nt	nt
CCCC#Cc1ccc([C@H]2[C@H](CO)N3CCCCN(Cc4ccncc4)C[C@@H]23)cc1	107*	2	nt	100*	46	34	86*
C[C@@H]1CN([C@@H](C)CO)S(=O)(=O)c2ccc(/C=C/c3ccccc3)cc2O[C@H]1CN(C)C(=O)NC1CCCCC1	nt	-1	nt	nt	nt	nt	nt
COCC#Cc1cnc2c(c1)C(=O)N([C@H](C)CO)C[C@H](C)[C@H](CN(C)C(=O)CN1CCOCC1)O2	nt	-1	-3	nt	nt	nt	nt
CC=Cc1ccc2n(c1=O)C[C@@H]1[C@@H](CO)[C@H](C(=O)NCC3CC3)N(CCC(F)(F)F)[C@H]21 (mixture of isomers)	111*	5	nt	-47	3	-10	6
COc1ccc(C#Cc2cnc3c(c2)C(=O)N([C@H](C)CO)C[C@H](C)[C@H](CN(C)Cc2ccccc2)O3)cc1OC	83	-2	0	nt	nt	nt	nt
C[C@@H]1CN([C@@H](C)CO)C(=O)c2cccc(NC(=O)C3CCOCC3)c2O[C@@H]1CN(C)Cc1ccc(C(F)(F)F)cc1	49	0	1	nt	nt	nt	nt
C[C@@H]1CN([C@@H](C)CO)C(=O)c2cc(C#CCc3ccccc3)cnc2O[C@@H]1CN(C)Cc1ccc(C(=O)O)cc1	nt	-2	1	nt	nt	nt	nt
C[C@@H]1CN([C@H](C)CO)S(=O)(=O)c2ccc(C#CCN(C)C)cc2O[C@H]1CN(C)S(=O)(=O)c1cccc(F)c1	nt	2	3	nt	nt	nt	nt
COc1ccc(NC(=O)N(C)C[C@@H]2OCCCC[C@H](C)Oc3ccc(NC(=O)C4CCCCC4)cc3C(=O)N([C@@H](C)CO)C[C@@H]2C)cc1	46	1	2	nt	nt	nt	nt
COc1ccc(S(=O)(=O)N(C)C[C@H]2OCCCC[C@@H](C)Oc3ccc(NS(=O)(=O)c4ccc(F)cc4)cc3C(=O)N([C@@H](C)CO)C[C@@H]2C)cc1	104*	1	nt	103*	76	10	8
